Measurements reported in ChEMBL document CHEMBL1153346, “Structure-activity study of pentamidine analogues as antiprotozoal agents” (J Med Chem, 2009).
Calls of active or inactive are those of the source. No cut-off for these calls is given here.

Experiments:
[1] = Selectivity index, ratio of IC50 for rat L6 cells to IC50 for Leishmania donovani MHOM/SD/62/1S-CL2D axenic amastigotes; type: toxicity, cell-based; details: read-out: Ratio IC50
In short: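 Amastigotes: 6 × 10⁴ parasites/well with 2-fold dilutions, 72 h at 37 °C in 5% CO2. Growth read by tetrazolium CellTiter absorbance at 490 nm; IC50 from a four-parameter dose-response fit.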

[2] = Selectivity index, ratio of IC50 for rat L6 cells to IC50 for Trypanosoma brucei rhodesiense STIB900 trypomastigotes; type: toxicity, cell-based; details: read-out: Ratio IC50
In short: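 Ratio of L6 IC50 to STIB900 IC50. L6 cells: 4000/well in RPMI 1640 with 10% FBS, 70 h at 37 °C. Bloodstream forms: 2000/well in supplemented MEM with 15% horse serum, 70 h at 37 °C. Both read by Alamar blue fluorescence; IC50s from sigmoidal curves, two independent runs in duplicate.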

[3] = tested on: Trypanosoma brucei rhodesiense; test: Antitrypanosomal activity against Trypanosoma brucei rhodesiense STIB900 trypomastigotes infected in NMRI mouse assessed as mouse survival at 10 mg/kg, ip administered from day 3 to day 6 postinfection; type: functional; details: route intraperitoneal
In short: (§1)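 STIB900 acute mouse model. Dosing was intraperitoneal, daily for four days, in DMSO diluted with water to 10% final DMSO. An infected untreated control group was kept. Tail blood was checked for parasitemia to day 60, and deaths were recorded to give mean survival days. Mice surviving and aparasitemic at day 60 counted as cured.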

[4] = tested on: Trypanosoma brucei rhodesiense; test: Antitrypanosomal activity against Trypanosoma brucei rhodesiense STIB900 trypomastigotes infected in NMRI mouse assessed as mouse survival at 20 mg/kg, ip administered from day 3 to day 6 postinfection; type: functional; details: route intraperitoneal; in short: as §1
[5] = tested on: L6; test: Cytotoxicity against rat L6 cells after 70 hrs by alamar blue assay; type: cell-based; details: L6, 70 h
In short: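 L6 rat myoblasts, 4000 per well, in RPMI 1640 with 2 mM L-glutamine, HEPES, NaHCO₃ and 10% FBS. Exposed to serial dilutions (DMSO ≤1%) for 70 h at 37 °C in humidified 5% CO₂. Resazurin then added for 2-3 h; fluorescence read at ex 536/em 588 nm. IC50 from sigmoidal curves; two independent runs in duplicate.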

[6] = tested on: Trypanosoma brucei rhodesiense; test: Antiprotozoal activity against Trypanosoma brucei rhodesiense STIB900 trypomastigotes after 70 hrs by alamar blue assay; type: functional, organism-based
In short: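 Bloodstream forms, 2000 per well, in MEM with Earle's salts plus 0.2 mM 2-mercaptoethanol, 1 mM pyruvate, 0.5 mM hypoxanthine and 15% heat-inactivated horse serum. Exposed to serial dilutions (DMSO ≤1%) for 70 h at 37 °C in 5% CO₂. Resazurin then added for a further 2-6 h. IC50 from sigmoidal curves; two independent runs in duplicate.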

[7] = tested on: Trypanosoma brucei rhodesiense; test: Antitrypanosomal activity against Trypanosoma brucei rhodesiense STIB900 trypomastigotes infected in NMRI mouse assessed as survival and aparasitemic condition at 10 mg/kg, ip administered from day 3 to day 6 postinfection measured after 60 days postinfection; type: functional, organism-based; set-up: dose 10 mg/kg
In short: (§2)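 STIB900 acute mouse model with 4 mice per group. Compound in DMSO diluted with water to a final 10% DMSO, given intraperitoneally once daily for four days. An infected, untreated control group was included. Tail blood checked for parasitemia until day 60. Mice alive and aparasitemic at day 60 counted as cured; deaths recorded for mean survival time.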

[8] = tested on: Plasmodium falciparum; test: Antiprotozoal activity after 48 hrs against chloroquine-resistant Plasmodium falciparum K1 infected erythrocytes by [3H]hypoxanthine uptake; type: functional, organism-based
In short: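 Erythrocytic stages in infected human red cells (hematocrit 1.25%, parasitemia 0.3%) in supplemented RPMI 1640 with Albumax II. Serial dilutions incubated at 37 °C in 93% N2/4% CO2/3% O2. [3H]-hypoxanthine (0.5 µCi/well) added at 48 h, then 24 h more. Incorporation counted by scintillation. IC50 from sigmoidal curves; two independent runs in duplicate.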

[9] = Selectivity index, ratio of IC50 for rat L6 cells to IC50 for chloroquine-resistant Plasmodium falciparum K1; type: toxicity, cell-based; details: read-out: Ratio IC50
In short: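 Ratio of L6 IC50 to K1 IC50. L6 cells: Alamar blue assay after 70 h, 37 °C. K1: [3H]-hypoxanthine incorporation in infected red cells over 48 + 24 h at 37 °C under low O2. IC50s from sigmoidal curves, two independent runs in duplicate.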

[10] = tested on: Leishmania donovani; test: Antiprotozoal activity against Leishmania donovani MHOM/SD/62/1S-CL2D axenic amastigotes after 72 hrs; type: functional, organism-based
In short: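 L. donovani axenic amastigotes, adapted from promastigotes and grown in amastigote medium at 37 °C. 6 × 10⁴ parasites per well with 2-fold compound dilutions (DMSO ≤1%), incubated 72 h at 37 °C in humidified 5% CO₂. Growth read by tetrazolium (CellTiter) absorbance at 490 nm. IC50 from a four-parameter dose-response fit. Average of duplicate determinations.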

[11] = tested on: Trypanosoma brucei rhodesiense; test: Antitrypanosomal activity against Trypanosoma brucei rhodesiense STIB900 trypomastigotes infected in NMRI mouse assessed as survival and aparasitemic condition at 5 mg/kg, ip administered from day 3 to day 6 postinfection measured after 60 days postinfection; type: functional, organism-based; set-up: dose 5 mg/kg; in short: as §2
[12] = tested on: Trypanosoma brucei rhodesiense; test: Antitrypanosomal activity against Trypanosoma brucei rhodesiense STIB900 trypomastigotes infected in NMRI mouse assessed as mouse survival at 5 mg/kg, ip administered from day 3 to day 6 postinfection; type: functional; details: route intraperitoneal; in short: as §1
[13] = tested on: Trypanosoma brucei rhodesiense; test: Antitrypanosomal activity against Trypanosoma brucei rhodesiense STIB900 trypomastigotes infected in NMRI mouse assessed as survival and aparasitemic condition at 20 mg/kg, ip administered from day 3 to day 6 postinfection measured after 60 days postinfection; type: functional, organism-based; set-up: dose 20 mg/kg; in short: as §2

Structure (SMILES)	selectivity ratio [1]	selectivity ratio [2]	Survival [3] [days]	Survival [4] [days]	IC50 [5] [nM]	IC50 [6] [nM]	Activity [7]	IC50 [8] [nM]	selectivity ratio [9]	IC50 [10] [nM]	Activity [11]	Survival [12] [days]	Activity [13]
Cl.Cl.N=C(N)c1cccc(OCCCCOc2cccc(C(=N)N)c2)c1	4	286	20	>43	16000	56	inactive	21	762	4460			
Cl.Cl.c1cc(C2=NCCN2)ccc1OCCCCOc1ccc(C2=NCCN2)cc1	20	257		>41.5	62700	244		31	2020	3060	inactive	7.8	
Cl.Cl.Cl.Cl.N=C(N)c1ccc(OCCCOc2ccc(C(=N)N)cc2Cl)c(Cl)c1	16	6200			24800	4		19	1300	1560	Active	>60	
Cl.Cl.N=C(N)c1ccc(OCCCCCOc2ccc(C(=N)N)cc2C(N)=O)c(C(N)=O)c1		> 3730		26.5	> 168000	45		38	> 4420	> 50000			inactive
CNC(=N)c1ccc(OCCCCCOc2ccc(C(=N)NC)cc2)cc1.Cl.Cl	32	6330		>60	152000	24		4	38000	4690		>41	Active
Cl.Cl.N=C(N)c1cccc(OCCCCCOc2cccc(C(=N)N)c2)c1	6	283		18.5	18400	65		19	968	3190			inactive
Cl.Cl.N=C(N)c1ccc(OCCCOc2ccc(C(=N)N)cc2Br)c(Br)c1	5	337			6400	19		16	400	1170	inactive	13	
Cl.Cl.Cl.Cl.N=C(N)c1ccc(OCCCCCOc2ccc(C(=N)N)cc2Cl)c(Cl)c1	8	255		>29.5	11200	44		26	431	1450			inactive
Cl.c1cc(C2=NCCN2)ccc1OCCCCCOc1ccc(C2=NCCN2)cc1	> 64	> 3360		>39	> 178000	53		3	> 59300	2770			inactive
Cl.Cl.c1cc(C2=NCCN2)ccc1NCCCCCNc1ccc(C2=NCCN2)cc1	136	34500			34500	1		1	34500	254	Active	>60	
COc1cc(C(=N)N)ccc1OCCCOc1ccc(C(=N)N)cc1OC.Cl.Cl	17	4960		>60	114000	23		62	1840	6890		>52.8	Active
COc1cc(C2=NCCN2)ccc1OCCCCCOc1ccc(C2=NCCN2)cc1OC.Cl.Cl	> 4	> 3950	>31.8		> 158000	40	inactive	19	> 8320	36300			
Cl.Cl.c1cc(C2=NCCN2)ccc1OCCCOc1ccc(C2=NCCN2)cc1	26	685	22.8	>51	75300	110	inactive	10	7530	2880			
COc1cc(C2=NCCN2)ccc1OCCCCOc1ccc(C2=NCCN2)cc1OC.Cl.Cl	> 4	> 2410	18.3		> 164000	68	inactive	20	> 8200	38900			
Cl.Cl.N=C(Nc1ccc(OCCCCCOc2ccc(NC(=N)c3ccccc3)cc2)cc1)c1ccccc1	< 1	21		7	3100	147		201	15	> 100000			inactive
Cl.Cl.N=C(N)c1ccc(OCCCCOc2ccc(C(=N)N)cc2)cc1		470		24.8	4700	10		21	224				inactive
Cl.Cl.N=C(N)c1ccc(OCCCOc2ccc(C(=N)N)cc2)cc1	6	1260		34	8800	7		6	1470	1500			inactive
COc1cc(C(=N)N)ccc1OCCCCCOc1ccc(C(=N)N)cc1OC.Cl.Cl	7	16200			162000	10		21	7710	24000	inactive	26	
COc1cc(C(=N)N)ccc1OCCCCOc1ccc(C(=N)N)cc1OC.Cl.Cl	> 5	> 693	17.5		> 187000	270	inactive	44	> 4250	38100			
Cl.Cl.N=C(N)c1ccc(SCCCCCSc2ccc(C(=N)N)cc2)cc1	6	1560			7800	5		19	411	1270	inactive	32.3	
CC(C)NC(=N)c1ccc(NCCCCCNc2ccc(C(=N)NC(C)C)cc2)cc1.Cl	22	2500			125000	50		2	62500	5750	inactive	18	
